Laboratory results published in ChEMBL document CHEMBL1154881, “Synthesis and antimicrobial activities of novel 1,5-diaryl pyrazoles” (2010).
Converted amounts (≈) assume the structure as drawn.

Legend:
[1] = test system: Klebsiella pneumoniae; assay: Antibacterial activity against Klebsiella pneumoniae after 24 hrs by disk diffusion method; format: functional
Method in brief: (§1)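 Disc diffusion, each concentration tested in triplicate on nutrient agar seeded separately with fresh bacteria. Incubation 37 °C, 24 h. Solvent and growth controls included. Zones of inhibition recorded. The K. pneumoniae strain was recultured.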

[2] = test system: Staphylococcus aureus; assay: Antibacterial activity against Staphylococcus aureus ATTC 25923 after 24 hrs by broth dilution method; format: functional; details: ATTC 25923, 24 h
[3] = test system: Trichophyton mentagrophytes; assay: Antifungal activity against Trichophyton mentagrophytes after 3 to 4 days by serial plate dilution method; format: functional
Method in brief: (§2)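 Sabouraud's agar (peptone 1 g, D-glucose 4 g, agar 2 g per 100 ml water, pH 5.7) plates were lawned with spore suspension (a loopful in 3 ml normal saline) and dried 1 h at 37 °C. Wells were punched and filled with compound in DMSO at 10–50 mg/ml, with a DMSO control. Plates in triplicate, 37 °C for 3–4 days.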

[4] = test system: Escherichia coli; assay: Antibacterial activity against Escherichia coli ATTC 25922 after 24 hrs by disk diffusion method; format: functional; method in brief: as §1
[5] = test system: Trichophyton mentagrophytes; assay: Antifungal activity against Trichophyton mentagrophytes at 10 to 50 ug/ml after 3 to 4 days; format: functional
[6] = test system: Pseudomonas aeruginosa; assay: Antibacterial activity against Pseudomonas aeruginosa ATTC 27853 after 24 hrs by disk diffusion method; format: functional; method in brief: as §1
[7] = test system: Staphylococcus aureus; assay: Antibacterial activity against Staphylococcus aureus ATTC 25923 after 24 hrs by disk diffusion method; format: functional; method in brief: as §1
[8] = test system: Talaromyces marneffei; assay: Antifungal activity against Penicillium marneffei at 10 to 50 ug/ml after 3 to 4 days; format: functional
[9] = test system: Talaromyces marneffei; assay: Antifungal activity against Penicillium marneffei after 3 to 4 days by serial plate dilution method; format: functional; method in brief: as §2
[10] = test system: Aspergillus flavus; assay: Antifungal activity against Aspergillus flavus NCIM 524 after 3 to 4 days by serial plate dilution method; format: functional; method in brief: as §2
[11] = test system: Aspergillus fumigatus; assay: Antifungal activity against Aspergillus fumigatus NCIM 902 after 3 to 4 days by serial plate dilution method; format: functional; method in brief: as §2
[12] = test system: Escherichia coli; assay: Antibacterial activity against Escherichia coli ATTC 25922 after 24 hrs by broth dilution method; format: functional; details: ATTC 25922, 24 h
[13] = test system: Pseudomonas aeruginosa; assay: Antibacterial activity against Pseudomonas aeruginosa ATTC 27853 after 24 hrs by broth dilution method; format: functional; details: ATTC 27853, 24 h
[14] = test system: Klebsiella pneumoniae; assay: Antibacterial activity against Klebsiella pneumoniae after 24 hrs by […]

SMILES	inhibition zone (IZ) [1] [mm]	MIC [2] [mg/L]	inhibition zone (IZ) [3] [mm]	inhibition zone (IZ) [4] [mm]	MIC [5] [mg/L]	inhibition zone (IZ) [6] [mm]	inhibition zone (IZ) [7] [mm]	MIC [8] [mg/L]	inhibition zone (IZ) [9] [mm]	inhibition zone (IZ) [10] [mm]	inhibition zone (IZ) [11] [mm]	MIC [12] [mg/L]	MIC [13] [mg/L]	MIC [14] [mg/L]
N#Cc1ccc(NC(=O)N2CCN(C(=O)c3cc(-c4ccc(Cl)cc4)n(-c4ccc(F)cc4)n3)CC2)cc1	19	12.5 (≈ 23.6 µM)	21	19	12.5 (≈ 23.6 µM)	<10	21	12.5 (≈ 23.6 µM)	23	<10	24	12.5 (≈ 23.6 µM)	–	–
Fc1ccc(-n2nc(-c3nc(-c4ccc(Cl)cc4)cs3)cc2-c2ccc(Cl)cc2)cc1	17	–	19	21	–	16	<10	–	<10	<10	<10	12.5 (≈ 26.8 µM)	–	–
CS(=O)(=O)OC1CCN(C(=O)c2cc(-c3ccc(Cl)cc3)n(-c3ccc(F)cc3)n2)CC1	23	12.5 (≈ 26.2 µM)	28	28	12.5 (≈ 26.2 µM)	21	26	12.5 (≈ 26.2 µM)	29	31	25	12.5 (≈ 26.2 µM)	50 (≈ 105 µM)	12.5 (≈ 26.2 µM)
Cc1cc(C2CCCCC2)n(O)c(=O)c1.NCCO [CICLOPIROX OLAMINE]	–	–	27	–	3.12	–	–	6.25	23	27	26	–	–	–
Cc1nc(NC(=O)c2cc(-c3ccc(Cl)cc3)n(-c3ccc(F)cc3)n2)sc1C(=O)O	<10	–	<10	<10	–	<10	<10	–	<10	<10	<10	–	–	–
CCCCCC(=O)N1CCN(C(=O)c2cc(-c3ccc(Cl)cc3)n(-c3ccc(F)cc3)n2)CC1	21	12.5 (≈ 25.9 µM)	20	18	12.5 (≈ 25.9 µM)	<10	18	12.5 (≈ 25.9 µM)	19	<10	28	12.5 (≈ 25.9 µM)	–	–
Cc1nc(-c2cc(-c3ccc(Cl)cc3)n(-c3ccc(F)cc3)n2)sc1-c1n[nH]c(=O)o1	<10	–	<10	<10	–	<10	<10	–	<10	<10	<10	–	–	–
CCOC(=O)c1sc(NC(=O)c2cc(-c3ccc(Cl)cc3)n(-c3ccc(F)cc3)n2)nc1C	<10	–	<10	<10	–	<10	<10	–	<10	<10	<10	–	–	–
N#Cc1ccc(-c2csc(-c3cc(-c4ccc(Cl)cc4)n(-c4ccc(F)cc4)n3)n2)cc1	17	12.5 (≈ 27.4 µM)	22	20	12.5 (≈ 27.4 µM)	19	19	12.5 (≈ 27.4 µM)	22	<10	<10	12.5 (≈ 27.4 µM)	50 (≈ 109 µM)	–
Cc1nc(-c2cc(-c3ccc(Cl)cc3)n(-c3ccc(F)cc3)n2)sc1C(=O)NNC(=O)NC(=O)c1ccc(C(F)(F)F)cc1	19	12.5 (≈ 19.4 µM)	17	20	12.5 (≈ 19.4 µM)	<10	19	12.5 (≈ 19.4 µM)	22	<10	25	12.5 (≈ 19.4 µM)	–	50 (≈ 77.8 µM)
O=C(c1cc(-c2ccc(Cl)cc2)n(-c2ccc(F)cc2)n1)N1CCNCC1	19	–	19	<10	50 (≈ 130 µM)	19	<10	–	<10	25	23	–	50 (≈ 130 µM)	12.5 (≈ 32.5 µM)
O=C(c1cc(-c2ccc(Cl)cc2)n(-c2ccc(F)cc2)n1)N1CCC(O)CC1	21	12.5 (≈ 31.3 µM)	26	24	12.5 (≈ 31.3 µM)	29	23	12.5 (≈ 31.3 µM)	24	29	27	12.5 (≈ 31.3 µM)	–	12.5 (≈ 31.3 µM)
C=CCNC(=O)NNC(=O)c1sc(-c2cc(-c3ccc(Cl)cc3)n(-c3ccc(F)cc3)n2)nc1C	21	12.5 (≈ 24.5 µM)	19	22	12.5 (≈ 24.5 µM)	<10	21	12.5 (≈ 24.5 µM)	21	21	23	12.5 (≈ 24.5 µM)	–	–
C=CCNC(=O)N1CCN(C(=O)c2cc(-c3ccc(Cl)cc3)n(-c3ccc(F)cc3)n2)CC1	19	12.5 (≈ 26.7 µM)	22	19	12.5 (≈ 26.7 µM)	19	20	12.5 (≈ 26.7 µM)	24	19	16	12.5 (≈ 26.7 µM)	–	50 (≈ 107 µM)
Cc1nc(-c2cc(-c3ccc(Cl)cc3)n(-c3ccc(F)cc3)n2)sc1C(=O)NNC(=S)NC(=O)c1ccccc1	<10	–	<10	<10	–	<10	<10	–	<10	<10	<10	–	–	–
O=C(O)c1cn(C2CC2)c2cc(N3CCNCC3)c(F)cc2c1=O [CIPROFLOXACIN]	24	6.25 (≈ 18.9 µM)	–	32	–	28	23	–	–	–	–	6.25 (≈ 18.9 µM)	6.25 (≈ 18.9 µM)	6.25 (≈ 18.9 µM)
O=C(Nc1ccc(Cl)nc1)c1cc(-c2ccc(Cl)cc2)n(-c2ccc(F)cc2)n1	<10	–	<10	<10	–	<10	<10	–	<10	<10	<10	–	–	–
O=C(c1cc(-c2ccc(Cl)cc2)n(-c2ccc(F)cc2)n1)N1CCN(C(=O)C2CC2)CC1	19	12.5 (≈ 27.6 µM)	20	20	12.5 (≈ 27.6 µM)	17	20	12.5 (≈ 27.6 µM)	21	24	22	12.5 (≈ 27.6 µM)	–	12.5 (≈ 27.6 µM)
Cc1nc(-c2cc(-c3ccc(Cl)cc3)n(-c3ccc(F)cc3)n2)sc1C(=O)NN	19	12.5 (≈ 29.2 µM)	19	18	12.5 (≈ 29.2 µM)	19	20	12.5 (≈ 29.2 µM)	20	<10	19	12.5 (≈ 29.2 µM)	–	50 (≈ 117 µM)
CCNC(=O)N1CCN(C(=O)c2cc(-c3ccc(Cl)cc3)n(-c3ccc(F)cc3)n2)CC1	17	12.5 (≈ 27.4 µM)	24	19	12.5 (≈ 27.4 µM)	<10	18	12.5 (≈ 27.4 µM)	19	17	18	12.5 (≈ 27.4 µM)	–	50 (≈ 110 µM)
